In PMC6796888 (ACS Omega, 2019):
Values after ≈ are worked out from the molar mass of the structure shown.

What was measured:
[1] = tested on: E. faecalis MTCC 439; test: In vitro screening, % growth inhibition at 250 μg/mL; type: cell-based, Enterococcus faecalis
How it was run: (§1)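 Test compounds dissolved in DMSO and diluted in test medium. Mid-log cultures diluted in nutrient broth to McFarland standard and treated with 250 μg/mL in 96-well plates, 37 °C, 160 rpm, 24 h. Growth read as OD at 580 nm; % inhibition calculated from absorbance against untreated growth. Run twice on different occasions.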

[2] = tested on: S. typhimurium MTCC 3224; test: as above; type: cell-based, Salmonella typhimurium; details: 24 h
How it was run: as §1

[3] = tested on: P. auroginosa MTCC 2453; test: as above; type: cell-based, Pseudomonas auroginosa
How it was run: as §1

[4] = tested on: S. pneumoniae MTCC 655; test: as above; type: cell-based, Streptococcus pneumoniae
How it was run: as §1

[5] = tested on: E. coli ATCC 25922; test: as above; type: cell-based, Escherichia coli
How it was run: as §1

[6] = tested on: E. faecalis MTCC 439; test: MIC by broth microdilution; type: cell-based; details: Enterococcus faecalis, MTCC439
[7] = tested on: S. typhimurium MTCC 3224; test: MIC by broth microdilution; type: cell-based; details: Salmonella enterica, MTCC3224|TYPHIMURIUM
[8] = tested on: P. auroginosa MTCC 2453; test: MIC by broth microdilution; type: cell-based, Pseudomonas auroginosa; details: Pseudomonas, MTCC2453
[9] = tested on: S. pneumoniae MTCC 655; test: MIC by broth microdilution; type: cell-based; details: Streptococcus pneumoniae, MTCC655
[10] = tested on: E. coli ATCC 25922; test: MIC by broth microdilution; type: cell-based; details: Escherichia coli, ATCC25922
[11] = Hemolytic assay; type: cell-based; details: human, human red blood cells (erythrocytes/PBS suspension)
How it was run: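 Human blood from a healthy donor was collected in EDTA and spun at 2000 rpm for 10 min at room temperature. Erythrocytes were PBS-washed, made into a 10% (v/v) suspension and diluted 1:10. Test compound (400–3.125 μg/mL in PBS) mixed with an equal volume of this suspension, 1 h at 37 °C, then spun.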

[12] = tested on: E. coli ATCC 25922; test: Disk diffusion assay; type: cell-based, Escherichia coli
[13] = tested on: S. pneumoniae MTCC 655; test: Disk diffusion assay; type: cell-based, Streptococcus pneumoniae
[14] = tested on: S. pneumoniae MTCC 655; test: Spot assay; type: cell-based, Streptococcus pneumoniae; details: 2MIC, 6 h exposure
How it was run: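 Mid-log S. pneumoniae MTCC 655 harvested and diluted in sterile PBS to McFarland standard. 2 mL suspension exposed to test compound at 2MIC, MIC or 0.5MIC, 37 °C, 160 rpm, 6 h. 2 μL spots put on nutrient agar, 37 °C for 24 h, growth scored +/−. Ciprofloxacin-treated positive and untreated negative controls. Triplicate, three occasions.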

[15] = tested on: E. coli; test: Growth kinetic studies; type: cell-based, Escherichia coli; details: 2MIC and MIC
[16] = tested on: S. pneumoniae; test: Growth kinetic studies; type: cell-based, Streptococcus pneumoniae; details: 2MIC and MIC
[17] = tested on: E. coli; test: Time–kill curve assay; type: cell-based, Escherichia coli
How it was run: (§2)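 Nutrient broth inoculated with about 2 × 10^6 cells of fresh culture, two-fold diluted and exposed to test compound at MIC or 2MIC; untreated control included. Incubation at 37 °C, 160 rpm. At 0, 2, 4, 8 and 24 h, 100 μL was diluted in sterile saline, 50 μL plated on nutrient agar and colonies counted after 24 h at 37 °C. Duplicate; mean log10 CFU/mL plotted against time.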

[18] = tested on: S. pneumoniae; test: Time–kill curve assay; type: cell-based, Streptococcus pneumoniae; details: up to 24 h
How it was run: as §2

[19] = tested on: P. aeruginosa; test: Synergistic assay with ciprofloxacin; type: cell-based
[20] = tested on: S. typhimurium; test: Synergistic assay with ciprofloxacin; type: cell-based, Salmonella typhimurium
[21] = tested on: E. faecalis; test: Synergistic assay with ciprofloxacin; type: cell-based, Enterococcus faecalis
[22] = tested on: S. pneumoniae; test: Synergistic assay with ciprofloxacin; type: cell-based, Streptococcus pneumoniae
[23] = tested on: E. coli; test: Synergistic assay with ciprofloxacin; type: cell-based, Escherichia coli
[24] = tested on: E. coli cells; test: Confocal laser microscopy with DAPI staining; type: cell-based, Escherichia coli; details: MIC of 4l for 3 h
[25] = tested on: E. coli biofilm; test: Biofilm assessment by XTT assay; type: cell-based, Escherichia coli; details: for reduction in absorbance (biofilm, XTT): 24 h
How it was run: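 Biofilms grown from 100 μL standardized cell suspension in nutrient broth with 0.5% extra glucose, 37 °C, 24 h, static. […] Washed again, XTT salt added for 90 min at 37 °C in the dark, A490 read. % inhibition taken from dose–response curves.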

[26] = tested on: S. pneumoniae biofilm; test: Biofilm assessment by XTT assay; type: cell-based, Streptococcus pneumoniae
[27] = tested on: E. coli biofilm; test: Biofilm formation assessment by SEM; type: cell-based, Escherichia coli; details: 24 h
How it was run: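 Sterile glass pieces (10 mm2) placed in nutrient broth with 0.5% extra glucose and inoculated with fresh E. coli primary culture. […] Glass washed with PBS and fixed overnight in 2.5% glutaraldehyde/2% paraformaldehyde in 0.1 M phosphate buffer pH 7.4. Washed, dried, imaged by SEM; untreated control included.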

[28] = P. aeruginosa, 4l combined with CIP
[29] = S. typhimurium, 4l combined with CIP
[30] = E. faecalis, 4l combined with CIP
[31] = S. pneumoniae, 4l combined with CIP

CNC1=C([N+](=O)[O-])C2(C(=O)Nc3ccccc32)C2=C(O1)C(=O)c1ccccc1C2=O (stereo not drawn) [Compound 4l]
% inhibition at 250 μg/mL ([1]; E. faecalis MTCC 439, 250 μg/mL, 24 h): complete inhibition
inhibition at 250 µg/mL ([1]; Enterococcus faecalis, MTCC439, 24 h, read-out: % inhibition at 250 μg/mL): 100%
% inhibition at 250 μg/mL [2]: complete inhibition
% inhibition at 250 μg/mL ([3]; P. auroginosa MTCC 2453, 250 μg/mL, 24 h): complete inhibition
inhibition at 250 µg/mL ([3]; Pseudomonas, MTCC2453, 24 h, read-out: % inhibition at 250 μg/mL): 100%
% inhibition at 250 μg/mL ([4]; S. pneumoniae MTCC 655, 250 μg/mL, 24 h): complete inhibition
inhibition at 250 µg/mL ([4]; Streptococcus pneumoniae, MTCC655, 24 h, read-out: % inhibition at 250 μg/mL): 100%
% inhibition at 250 μg/mL ([5]; E. coli ATCC 25922, 250 μg/mL, 24 h): complete inhibition
inhibition at 250 µg/mL ([5]; Escherichia coli, ATCC25922, 24 h, read-out: % inhibition at 250 μg/mL): 100%
MIC [6]: 250 mg/L (≈ 620 µM)
MIC [7]: 250 mg/L (≈ 620 µM)
MIC [8]: 125 mg/L (≈ 310 µM)
MIC [9]: 125 mg/L (≈ 310 µM)
MIC [10]: 125 mg/L (≈ 310 µM)
hemolysis at 1 h, 100 μg/mL [11]: 13%
hemolysis at 1 h, 200 μg/mL [11]: 20%
hemolysis at 1 h, 400 μg/mL [11]: 32%
additional opaque zone of inhibition ([12]; 2MIC, MIC and 0.5MIC disks): 3 ± 1 mm
clear zone of inhibition ([12]; disk with 0.5MIC (62.5 μg/mL)): 14 mm
clear zone of inhibition ([12]; disk with 2MIC (250 μg/mL)): 18 mm
clear zone of inhibition ([12]; disk with MIC (125 μg/mL)): 17 mm
additional opaque zone of inhibition ([13]; 2MIC, MIC and 0.5MIC disks): 3 ± 1 mm
clear zone of inhibition ([13]; disk with 0.5MIC (62.5 μg/mL)): 14 mm
clear zone of inhibition ([13]; disk with 2MIC (250 μg/mL)): 17 mm
clear zone of inhibition ([13]; disk with MIC (125 μg/mL)): 15 mm
growth in spot assay (in words) [14]: no S. pneumoniae growth
continuous lag phase (no substantial growth) [15]: 24 h
continuous lag phase (no substantial growth) [16]: 24 h
killing activity (time–kill) ([17]; 2MIC, after 24 h): complete eradication
killing activity (time–kill) ([17]; MIC, up to 24 h): significant decrease in log10 CFU/mL
killing activity (time–kill) ([18]; 2MIC): almost completely killed bacterial cells
killing activity (time–kill) ([18]; MIC): significant decrease in log10 CFU/mL
FICI [19, 28]: 1.06
MIC in combination [19, 28]: 15.63 mg/L
mode of interaction [19, 28]: indifferent (An FIC index result of >0.5 but <4 was considered indifferent)
MIC ([19]; Pseudomonas aeruginosa, read-out: MIC alone): 250 mg/L
FICI [20, 29]: 1.01
MIC in combination [20, 29]: 3.90 mg/L
mode of interaction [20, 29]: indifferent (An FIC index result of >0.5 but <4 was considered indifferent)
MIC ([20]; Salmonella enterica, TYPHIMURIUM, read-out: MIC alone): 250 mg/L
FICI [21, 30]: 0.27
MIC in combination [21, 30]: 3.90 mg/L
mode of interaction [21, 30]: synergistic (Synergy and antagonism were defined by FIC indices of <0.5 and >4, respectively)
MIC ([21]; Enterococcus faecalis, read-out: MIC alone): 250 mg/L
FICI [22, 31]: 0.29
MIC in combination [22, 31]: 3.90 mg/L
mode of interaction [22, 31]: synergistic (Synergy and antagonism were defined by FIC indices of <0.5 and >4, respectively)
MIC ([22]; Streptococcus pneumoniae, read-out: MIC alone): 125 mg/L
FICI ([23]; E. coli, 4l combined with CIP): 0.53
MIC in combination ([23]; E. coli, 4l combined with CIP): 3.90 mg/L
MIC ([23]; Escherichia coli, read-out: MIC alone): 125 mg/L
effect on E. coli cells under confocal microscopy (DAPI) [24]: reduction in the number of living cells
reduction in absorbance (biofilm, XTT) ([25]; 2MIC (by order)): 80%
reduction in absorbance (biofilm, XTT) ([25]; 4MIC (first of 4MIC, 2MIC, MIC by order)): 97%
reduction in absorbance (biofilm, XTT) ([25]; MIC (by order)): 77%
effect on biofilm formation (XTT) ([25]; sub-MIC: MIC/2, MIC/4, MIC/8): significant reduction in biofilm formation
effect on biofilm formation (XTT) ([26]; even at MIC, 24 h): almost completely disrupted biofilm formation
effect on biofilm formation (XTT) ([26]; sub-MIC: MIC/2, MIC/4, MIC/8): significant reduction in biofilm formation
biofilm appearance under SEM ([27]; 2MIC): very few scattered bacterial cells
biofilm appearance under SEM ([27]; MIC): significant damage in biofilm formation
